Laboratory results from ChEMBL document CHEMBL1153749, “Flavonoids from the heartwood of the Thai medicinal plant Dalbergia parviflora and their effects on estrogenic-responsive human breast cancer cells” (2009).
Calls of active or inactive are those of the source. The rule behind the calls is not given here.

Columns and labels:
Format in all cases: functional
[1] = test system: T47D; test: Estrogenic activity in human T47D cells assessed as drug level causing stimulation of cell proliferation equivalent to 10 pM estradiol after 96 hrs by alamar blue assay
How it was run: (§1)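 Cells seeded at 10^4 per well in phenol red-free RPMI with 5% DCC-treated FBS. Compounds added in DMSO (vehicle control 1% DMSO) for 96 h at 37 °C, 5% CO2, with serial estradiol dilutions run alongside. Alamar Blue for 3 h, fluorescence ex 530/em 590 nm. Estradiol-equivalent concentration fitted by linear regression from at least five concentrations in quadruplicate.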

[2] = test system: MCF7; test: Estrogenic activity in human MCF7 cells assessed as drug level causing stimulation of cell proliferation equivalent to 100 pM estradiol after 96 hrs by alamar blue assay; how it was run: as §1
[3] = test system: T47D; test: Estrogenic activity in human T47D cells assessed as drug level causing stimulation of cell proliferation equivalent to 100 pM estradiol after 96 hrs by alamar blue assay; how it was run: as §1
[4] = test system: MCF7; test: Estrogenic activity in human MCF7 cells assessed as drug level causing stimulation of cell proliferation equivalent to 10 pM estradiol after 96 hrs by alamar blue assay; how it was run: as §1
[5] = test system: MCF7; test: Estrogenic activity in luciferase transfected human MCF7 cells assessed as drug level causing stimulation of cell proliferation equivalent to 10 pM estradiol by luciferase reporter gene assay
How it was run: (§2)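 Reporter assay in MCF-7 or T47D cells transiently transfected with luciferase. Compounds tested from 0.01 to 10 µM. Luciferase induction is expressed as the compound concentration equivalent to the 10 or 100 pM estradiol response. Values come from linear regression over at least five concentrations in quadruplicate.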

[6] = test system: MCF7; test: Estrogenic activity in luciferase transfected human MCF7 cells assessed as drug level causing stimulation of cell proliferation equivalent to 100 pM estradiol by luciferase reporter gene assay; how it was run: as §2
[7] = test system: T47D; test: Estrogenic activity in luciferase transfected human T47D cells assessed as drug level causing stimulation of cell proliferation equivalent to 10 pM estradiol by luciferase reporter gene assay; how it was run: as §2
[8] = test system: T47D; test: Estrogenic activity in luciferase transfected human T47D cells assessed as drug level causing stimulation of cell proliferation equivalent to 100 pM estradiol by luciferase reporter gene assay; how it was run: as §2

| SMILES | Activity [1] | Activity [2] | Activity [3] | Activity [4] | Activity [5] | Activity [6] | Activity [7] | Activity [8] |
| --- | --- | --- | --- | --- | --- | --- | --- | --- |
| COc1ccc(-c2coc3cc(O)ccc3c2=O)cc1O [CALYCOSIN] | 4.1 µM | >100 µM | >100 µM | >100 µM | 0.6 µM | 4.7 µM | 8.8 µM | >100 µM |
| COc1ccc([C@@H]2COc3cc(O)ccc3C2)c(OC)c1O | 0.4 µM | >100 µM | 6.4 µM | >100 µM | 0.9 µM | 7.8 µM | 6.3 µM | >100 µM |
| COC1=CC(=O)C(c2coc3cc(O)ccc3c2=O)=CC1=O [BOWDICHIONE] | >100 µM | 1.4 µM | >100 µM | 0.01 µM | 0.7 µM | 0.9 µM | >100 µM | >100 µM |
| COc1ccc(-c2coc3cc(O)cc(O)c3c2=O)cc1O [PRATENSEIN] | 6.4 µM | 50.4 µM | >100 µM | 4.5 µM | >100 µM | >100 µM | >100 µM | >100 µM |
| COc1ccc(C2COc3cc(O)ccc3C2=O)c(O)c1 (centres undefined) | 1.5 µM | 45.3 µM | 33.7 µM | 5.7 µM | >100 µM | >100 µM | 7.3 µM | >100 µM |
| COc1cc(O)c([C@@H]2COc3cc(O)ccc3C2)cc1OC | 0.02 µM | 0.2 µM | >100 µM | 1.1 µM | >100 µM | >100 µM | >100 µM | >100 µM |
| COc1cc([C@H]2Oc3cc(O)ccc3C(=O)[C@@H]2O)ccc1O [ERYCIBENIN D] | 5.7 µM | >100 µM | >100 µM | >100 µM | >100 µM | >100 µM | 0.3 µM | >100 µM |
| COc1ccc(-c2coc3cc(O)ccc3c2=O)c(OC)c1O [KHRINONE E] | >100 µM | >100 µM | >100 µM | 4.7 µM | 5.9 µM | >100 µM | >100 µM | >100 µM |
| COc1ccc(-c2coc3cc(O)ccc3c2=O)c(OC)c1 [2'-METHOXYFORMONETIN] | 0.01 µM | 5.2 µM | 1.7 µM | 0.3 µM | >100 µM | >100 µM | 1.8 µM | 6.2 µM |
| COc1cc(OC)c(-c2coc3cc(O)cc(O)c3c2=O)cc1OC | 0.1 µM | >100 µM | >100 µM | >100 µM | 5.4 µM | 7.8 µM | 6.3 µM | >100 µM |
| COc1ccc(C2COc3cc(O)ccc3C2=O)c(OC)c1OC (centres undefined) | 6.1 µM | 46.3 µM | >100 µM | 2.5 µM | >100 µM | >100 µM | 3.3 µM | >100 µM |
| O=C1C[C@@H](c2ccc(O)cc2)Oc2cc(O)ccc21 [LIQUIRTIGENIN] | 0.64 µM | 0.65 µM | >100 µM | 0.1 µM | 0.01 µM | 0.01 µM | 0.01 µM | 5.9 µM |
| COc1cc2c(cc1O)C1c3ccc(O)cc3OCC1O2 (racemic) | inactive | inactive | inactive | inactive | inactive | inactive | inactive | inactive |
| COc1ccc(-c2coc3cc(O)cc(O)c3c2=O)cc1 [BIOCHANIN] | 0.3 µM | 3.8 µM | 0.5 µM | 0.3 µM | >100 µM | >100 µM | 0.01 µM | 0.01 µM |
| COc1cc(O)ccc1-c1coc2cc(O)cc(O)c2c1=O [THERALIN] | 1.7 µM | >100 µM | >100 µM | 0.6 µM | 0.01 µM | 0.4 µM | >100 µM | >100 µM |
| O=C1C[C@@H](c2ccc(O)cc2)Oc2cc(O)cc(O)c21 [NARINGENIN] | 0.09 µM | 0.7 µM | 1.6 µM | 0.2 µM | 1.7 µM | 2.6 µM | 0.01 µM | 5.8 µM |
| COc1c(O)cc2occ(-c3ccc(O)cc3)c(=O)c2c1O [TECTORIGENIN] | 0.3 µM | 2.7 µM | 6.9 µM | 0.5 µM | >100 µM | >100 µM | 1.4 µM | 2.2 µM |
| O=c1c(-c2ccc(O)cc2)coc2cc(O)cc(O)c12 [GENISTEIN] | 0.01 µM | 0.11 µM | 0.08 µM | 0.01 µM | 0.01 µM | 0.01 µM | 0.01 µM | 0.6 µM |
| COc1cc(O)c(-c2coc3cc(O)cc(O)c3c2=O)cc1O [KHRINONE B] | >100 µM | >100 µM | >100 µM | >100 µM | >100 µM | >100 µM | >100 µM | >100 µM |
| COc1ccc([C@H]2COc3cc(O)ccc3C2=O)c(OC)c1O | 2.1 µM | 9.4 µM | 8.9 µM | 2.1 µM | >100 µM | >100 µM | 0.6 µM | >100 µM |
| COc1cc(O)ccc1C/C=C/c1ccc(O)cc1 [XENOGNOSIN] | 0.7 µM | 4.6 µM | >100 µM | 0.1 µM | >100 µM | >100 µM | 0.01 µM | 5.7 µM |
| COc1ccc(-c2coc3cc(O)cc(O)c3c2=O)c(OC)c1 | 0.4 µM | 19.6 µM | >100 µM | 3.2 µM | >100 µM | >100 µM | 1.8 µM | 3.1 µM |
| COc1c(C/C=C/c2ccccc2)ccc(O)c1O [HYDROXYOBUSTYRENE] | 5.1 µM | >100 µM | >100 µM | >100 µM | >100 µM | >100 µM | >100 µM | >100 µM |
| COc1cc(O)c(-c2coc3cc(O)ccc3c2=O)cc1O [KHRINONE A] | >100 µM | >100 µM | >100 µM | >100 µM | >100 µM | >100 µM | 5.6 µM | 8.4 µM |
| O=C1c2c(O)cc(O)cc2O[C@H](c2ccccc2)[C@H]1O | inactive | inactive | inactive | inactive | inactive | inactive | inactive | inactive |
| COc1ccc(C2COc3c(ccc(O)c3O)C2)c(OC)c1O (centres undefined) | inactive | inactive | inactive | inactive | inactive | inactive | inactive | inactive |
| COc1cc(-c2coc3cc(O)ccc3c2=O)ccc1O | >100 µM | >100 µM | >100 µM | 4.7 µM | 1.1 µM | 2.2 µM | 1.2 µM | 5.8 µM |
| COc1cc2c(cc1-c1coc3cc(O)cc(O)c3c1=O)OCO2 [KHRINONE D] | 0.01 µM | 4.2 µM | >100 µM | 1.8 µM | 0.01 µM | 0.6 µM | 5.3 µM | >100 µM |
